Screens from PubChem BioAssay.
PP5 primary: PP5 (human) phosphatase inhibition; inhibition, % at 6.7 µM; purified PP5c, OMFP substrate fluorescence; actives 0.18% (n = 320,000); P53041;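 active = inhibition above the campaign's mean inhibition across all tested compounds plus 3 SD, cut at about 9.5% in these data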;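 also: 0% = DMSO only and 100% = 100 µM cantharidin control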
ASAP1 GAP inh: inhibitors of human ASAP1 ArfGAP activity. Q9ULH1. ASAP1-stimulated ARF1 GTP hydrolysis, GDP FP detection. inhibition, % at 16.5 µM. actives 0.19% (n = 360,000); in the data active = inhibition above about 25%;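 also: 0% = vehicle with enzyme and substrate and 100% = no enzyme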
ARFGAP1 inh: inhibitors of rat ARFGAP1. actives 0.26% (n = 360,000). Q62848. AID 651572. Arfgap1-stimulated ARF1 GTP hydrolysis, GDP FP detection. inhibition, % at 16.5 µM;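 active = inhibition above a per-plate limit, mean inhibition of low control wells plus 3 SD, cut at about 25% in these data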;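 also: 0% = DMSO wells with enzyme and 100% = wells lacking Arfgap1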
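Repeats: one replicate per compound; assay system: rat Arfgap1 catalytic domain, aa 1-136; times: enzyme reaction 120 min at 25 °C after 20 min preincubation; detection: FP of antibody-bound GDP Alexa 633 tracer, ex 620/em 688 nm; benchmarks: high control wells lacking Arfgap1, low control full reaction with DMSO; reagent: human ARF1(Δ1-17)-GTP substrate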
PKD1 inh: inhibitors of human PKD1 kinase | Q15139 | PKD1 kinase fluorescence polarization assay | inhibition, % (no concentration beside the values) | actives 0.056% (n = 200,000); in the data active = inhibition above about 50%
Target sequence (Q15139 whole entry, looked up): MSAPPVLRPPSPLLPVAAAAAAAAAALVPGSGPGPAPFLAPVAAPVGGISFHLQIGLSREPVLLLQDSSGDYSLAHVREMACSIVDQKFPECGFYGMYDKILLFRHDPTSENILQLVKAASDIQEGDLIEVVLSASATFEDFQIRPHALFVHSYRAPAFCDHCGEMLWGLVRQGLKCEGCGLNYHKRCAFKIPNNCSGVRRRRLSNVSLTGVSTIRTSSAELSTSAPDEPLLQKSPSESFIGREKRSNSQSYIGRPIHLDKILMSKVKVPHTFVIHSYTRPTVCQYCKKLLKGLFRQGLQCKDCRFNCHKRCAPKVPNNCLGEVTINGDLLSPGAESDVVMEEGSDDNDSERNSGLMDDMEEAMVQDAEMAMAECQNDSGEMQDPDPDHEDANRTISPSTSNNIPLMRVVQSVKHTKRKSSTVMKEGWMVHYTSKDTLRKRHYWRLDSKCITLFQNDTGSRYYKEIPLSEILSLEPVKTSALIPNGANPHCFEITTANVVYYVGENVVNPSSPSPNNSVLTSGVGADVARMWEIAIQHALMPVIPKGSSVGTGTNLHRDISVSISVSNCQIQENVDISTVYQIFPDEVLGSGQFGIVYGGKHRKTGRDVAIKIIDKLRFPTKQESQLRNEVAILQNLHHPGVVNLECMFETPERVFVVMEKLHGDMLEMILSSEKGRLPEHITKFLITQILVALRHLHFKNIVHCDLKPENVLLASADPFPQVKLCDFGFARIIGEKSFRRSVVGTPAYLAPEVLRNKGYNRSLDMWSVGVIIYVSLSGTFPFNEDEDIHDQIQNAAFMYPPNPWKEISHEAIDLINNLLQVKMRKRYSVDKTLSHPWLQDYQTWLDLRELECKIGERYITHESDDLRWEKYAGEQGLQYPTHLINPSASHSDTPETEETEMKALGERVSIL
FP interf 140K: FP interference, PKD inhibitor counter-screen. 85 tested, under 10 active. PKD1 FP assay interference counter-screen, fluorescence polarization. AID 1315. shares compounds with PKD1 inh. inhibition, % at 10 µM; call rule not given here
Starred values were filed as active, the others as inactive. This is a sample that favours compounds with a hit; in the whole collection about 0.54% have one here.

`COc1ccccc1CNC(=O)COc1cc(O)c2c(c1)OC(C)(C)CC2=O` gave ASAP1 GAP inh -8 and ARFGAP1 inh 8.
`COc1ccc([C@H]2C[C@H](n3cc(COC(=O)c4ccccc4)nn3)[C@@H](O)CN2C(=O)C2CCCCC2)cc1` gave ASAP1 GAP inh 2 and ARFGAP1 inh -1.
For COC(=O)[C@]12C[C@H](CC(=O)NCc3cccs3)C(=O)N(CCc3ccc(OC)c(OC)c3)C1=C[C@H](C(C)(C)C)O[C@@H]2C the results were ASAP1 GAP inh -18 and ARFGAP1 inh 6.
For Cc1c(N/N=C(\C#N)C(=O)c2ccc(Cl)cc2)c(=O)n(-c2ccccc2)n1C the results were PP5 primary 0, ASAP1 GAP inh 17, ARFGAP1 inh -10, PKD1 inh 62* and FP interf 140K 15.
For CCOC(=O)C1=CCN(S(=O)(=O)c2ccc(Br)cc2)C1c1ccc(F)cc1 (stereo unspecified) the results were ASAP1 GAP inh -14 and ARFGAP1 inh -4.
For COc1ccccc1Cc1c(C2CCCCC2)nc2c(C)cc(Br)cn12 the results were ASAP1 GAP inh -1 and ARFGAP1 inh 9.
Screening NC1=C(Br)C(=O)c2ncccc2C1=O returned ASAP1 GAP inh 28* and ARFGAP1 inh 3.
O=C(NCc1ccccc1Cl)c1ccc2sc([C@@H]3O[C@H](CO)[C@H](O)[C@H](O)[C@H]3O)nc2c1 was read as ASAP1 GAP inh -3 and ARFGAP1 inh 3.
`Cc1cc2c(cc1C)-n1nnnc1C(N1CCN(c3ccccc3F)CC1)C(=O)N2` (stereo unspecified) gave ASAP1 GAP inh -3 and ARFGAP1 inh -11.
Cn1c(=O)c(NCCO)c2c3c(cccc31)C(=O)c1ccccc1-2 was read as PP5 primary -121, ASAP1 GAP inh 8, ARFGAP1 inh 12, PKD1 inh 144* and FP interf 140K 100*.
Screening C[C@@H]1CC2=C(C(=O)OC(C)(C)O2)[C@H](c2ccc(F)cc2)O1 returned ASAP1 GAP inh -8 and ARFGAP1 inh -6.
`CCOC(=O)c1c(NC(=O)C2C3CCC(O3)C2C(=O)O)sc(C)c1-c1ccc(C)cc1` (stereo unspecified) gave PP5 primary 33*, ASAP1 GAP inh -2, ARFGAP1 inh -3 and PKD1 inh 0.
Screening COc1cccc(CN2CCC2(C)C(=O)NCCc2ccccn2)c1OC (stereo unspecified) returned ASAP1 GAP inh -1 and ARFGAP1 inh 0.
For CCOC(=O)N1CCC(NS(=O)(=O)c2cc(Br)cc3c2N(C(=O)CC)CC3)CC1 the results were PP5 primary 2, ASAP1 GAP inh -18, ARFGAP1 inh -7, PKD1 inh 66* and FP interf 140K -18.
COC(=O)CCC(=O)OC1(C)C(=O)C2=CN(CCCCO)C(c3ccc(OC)cc3)=CC2=C(Br)C1=O (stereo unspecified) was read as PP5 primary 9.
`Oc1ccccc1-c1cc(-c2ccc3c(c2)OCCO3)n[nH]1` gave PP5 primary 7, ASAP1 GAP inh 28*, ARFGAP1 inh 11 and PKD1 inh -14.
Screening Nc1ccn([C@@H]2O[C@H](C(=O)N[C@H](Cc3ccccc3)C(=O)N3CCN(CCO)CC3)[C@@H](O)[C@H]2O)c(=O)n1 returned ASAP1 GAP inh 6 and ARFGAP1 inh -1.
C=CCn1c(SC(C)C(=O)NCc2ccc3c(c2)OCO3)nnc1C1CCCCC1 (stereo unspecified) was read as PP5 primary 1, ASAP1 GAP inh 5, ARFGAP1 inh -9, PKD1 inh 97* and FP interf 140K -5.
O=S(=O)(c1cccc2cnccc12)N1CCCNCC1 was read as PP5 primary -2, PKD1 inh 104* and FP interf 140K -5.
For CC1CCCC(C)N1C(=O)Cn1cc(/C=C2/C(=O)Nc3ccccc32)c2ccccc21 (stereo unspecified) the results were PP5 primary 5, PKD1 inh 51* and FP interf 140K -8.
Screening O=C(CCc1c[nH]c2ccccc12)N1CCN(S(=O)(=O)c2ccc([N+](=O)[O-])cc2)CC1 returned ASAP1 GAP inh 0 and ARFGAP1 inh 4.
`O=C(Nc1ccsc1C(=O)NC1CC1)c1ccccc1` gave PP5 primary 1, ASAP1 GAP inh -14, ARFGAP1 inh 1, PKD1 inh 50* and FP interf 140K -10.
For COC(=O)c1cccc2c1-c1ccccc1/C2=N/O the results were PP5 primary 2, ASAP1 GAP inh 4, ARFGAP1 inh 9, PKD1 inh 70* and FP interf 140K -19.
O=C(C[C@H]1CC[C@H]2[C@@H](COC[C@@H](O)CN2C(=O)c2cnccn2)O1)NCc1ccc(Oc2ccccc2)cc1 was read as ASAP1 GAP inh -12 and ARFGAP1 inh -13.
`CCOC(=O)N1CCN(c2cc(NCCC(=O)O)c3c4c(onc24)-c2ccccc2C3=O)CC1` gave PP5 primary 5, PKD1 inh 56* and FP interf 140K 14.
`C/C(=C/C(=O)N1CCc2ccccc21)C(=O)O` gave PP5 primary 0, ASAP1 GAP inh -12, ARFGAP1 inh 6 and PKD1 inh 2.
For Oc1ccc2ccccc2c1CNc1ccccc1 the results were ASAP1 GAP inh -5 and ARFGAP1 inh 2.
For CCCCC[C@H](C)N1C[C@@H](COCc2ccccc2)Oc2cc(N3CCC[C@@H]3COC)ccc2S1(=O)=O the results were ASAP1 GAP inh -16 and ARFGAP1 inh 2.
For COc1ccc(C(C)(C)C)cc1N1C(=O)[C@@H]2CSCCS(=O)(=O)N2C1=O the results were ASAP1 GAP inh 1 and ARFGAP1 inh -5.
COc1ccc(-c2csc(NC(=O)CN3C(=O)NC4(CCCC4)C3=O)n2)c(OC)c1 was read as PP5 primary -1, ASAP1 GAP inh 4 and ARFGAP1 inh -5.
O=C(Nc1cccc([N+](=O)[O-])c1)C12CC3CC(C1)CC(n1cnc([N+](=O)[O-])n1)(C3)C2 was read as PP5 primary 1, ASAP1 GAP inh 2, ARFGAP1 inh 4, PKD1 inh 62* and FP interf 140K 0.
For CC(=O)N1CCc2c(sc(NC(=O)c3ccc([N+](=O)[O-])o3)c2C(N)=O)C1 the results were ASAP1 GAP inh -5 and ARFGAP1 inh 27*.
Cn1c(=O)[nH]c(=O)c2c1nc(NC1CCCCC1)n2CC(=O)NC1CCCCC1 was read as PKD1 inh 101* and FP interf 140K -24.
Screening COc1ccc(N2C(=O)c3n[nH]c(C(C)C)c3C2c2ccccc2)cc1 (stereo unspecified) returned ASAP1 GAP inh -3 and ARFGAP1 inh 0.
For Cc1ccc(N2C(=O)[C@@H]3[C@H](C2=O)C2c4ccccc4C=CN2[C@@H]3C(=O)c2ccco2)cc1 (stereo partly specified) the results were ASAP1 GAP inh 26*, ARFGAP1 inh 3 and PKD1 inh 5.
